ChEMBL document CHEMBL4270544, “Design, synthesis and biological evaluation of a novel tubulin inhibitor 7a3 targeting the colchicine binding site” (Eur J Med Chem, 2018)
The source made the active and inactive calls. The rule behind the calls is not given here.

What was measured:
Mus musculus [1] = assay: Toxicity in Balb/c mouse xenografted with human SKOV3 cells assessed as pathological changes in heart at 50 mg/kg, ip administered every two days for three times by hematoxylin and eosin staining based assay; format: organism-based; details: in vivo
Method in brief: (§1)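 In SK-OV-3 xenografted Balb/c nude mice dosed 50 mg/kg intraperitoneally in 5% DMSO/olive oil every two days, three times, organs were collected and examined after H&E staining.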

SK-OV-3 [2] = assay: Cell cycle arrest in human SKOV3 cells assessed as accumulation at G2/M phase at 80 nM after 24 hrs by propidium iodide staining based flow cytometry (reference value: 24.99%); format: functional
Method in brief: (§2)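 SK-OV-3 cells exposed to 40, 80 or 160 nM for 24 h, with untreated cells as control. Stained with PI and analysed by flow cytometry for phase distribution. Mean ± SEM of three independent experiments; t-test against control.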

SK-OV-3 [3] = assay: Antimigratory activity against human SKOV3 cells assessed as wound closure at 160 nM after 24 hrs by microscopy based scratch wound assay (reference value: 79.5 +/- 2.8%); format: functional
[4] = AUC (0 to infinity) in C57 mouse at 50 mg/kg, ip administered as single dose by LC-MS/MS analysis; format: ADME, organism-based; design: dose 50 mg/kg, time infinity, route intraperitoneal; details: in vivo
Method in brief: (§3)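 Male C57 mice, one intraperitoneal dose. Blood drawn from submaxillary vein at 0, 5, 15, 30 min and 1, 2, 4, 8, 12, 24 h. Plasma measured by LC/MS/MS in MRM mode with CA-4 as internal standard. Calibration by weighted linear regression over 0.01–500 ng/mL. Parameters obtained by non-compartmental analysis.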

SK-OV-3 [5] = assay: Inhibition of tubulin assembly in human SKOV3 cells assessed as disorganized spindle formation at 10 to 1000 nM after 24 hrs by DAPI staining based immunofluorescence microscopic method; format: functional, cell-based
Method in brief: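 SK-OV-3 cells exposed to DMSO or 10, 100 or 1000 nM for 24 h. Fixed in methanol, stained with FITC anti-β-tubulin antibody, counterstained with DAPI, and imaged by confocal microscopy.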

A549 = assay: Antiproliferative activity against human A549 cells after 72 hrs by CCK8 assay; format: functional, cell-based; details: A549, 72 h
Method in brief: (§4)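 CCK-8 proliferation assay with CA-4 as positive control. IC50 is the concentration giving 50% inhibition of proliferation. Mean ± SEM from three independent experiments.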

SK-OV-3 [6] = assay: Cell cycle arrest in human SKOV3 cells assessed as accumulation at G0/G1 phase at 40 nM after 24 hrs by propidium iodide staining based flow cytometry (reference value: 67.79%); format: functional; method in brief: as §2
Mus musculus [7] = assay: Toxicity in Balb/c mouse xenografted with human SKOV3 cells assessed as pathological changes in lung at 50 mg/kg, ip administered every two days for three times by hematoxylin and eosin staining based assay; format: organism-based; details: in vivo; method in brief: as §1
SK-OV-3 [8] = assay: Antitumor activity against human SKOV3 cells xenografted in Balb/c mouse assessed as reduction in tumor growth at 50 mg/kg, ip administered every two days for three times measured every 3 to 4 days relative to control; format: functional; design: scale not given: the % may be the effect or the level left
Method in brief: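 Six-week-old Balb/c nude mice given subcutaneous SK-OV-3 cells in the back. Randomised into three groups at about 200 mm3 tumour size. Dosed 50 mg/kg intraperitoneally in 5% DMSO/olive oil every two days, three times; vehicle group as control. Tumour volume and body weight tracked; six animals per group, mean ± SEM, t-test.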

Mus musculus [9] = assay: Toxicity in Balb/c mouse xenografted with human SKOV3 cells assessed as pathological changes in spleen at 50 mg/kg, ip administered every two days for three times by hematoxylin and eosin staining based assay; format: organism-based; details: in vivo
Method in brief: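 Six-week-old Balb/c nude mice received subcutaneous SK-OV-3 cells in the back. At ~200 mm3 tumour size they were randomized to vehicle or drug groups, six per group. Drug was given in 5% (v/v) DMSO/olive oil, intraperitoneally, every two days for three doses. Heart, liver, spleen, lung and kidney were collected and examined by H&E staining.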

SK-OV-3 [10] = assay: Induction of apoptosis in human SKOV3 cells assessed as live cells at 40 nM after 48 hrs by Annexin-V-FITC/propidium iodide staining based flow cytometry (reference value: 94.43%); format: functional
SK-OV-3 [11] = assay: Induction of apoptosis in human SKOV3 cells assessed as early apoptotic cells at 40 nM after 48 hrs by Annexin-V-FITC/propidium iodide staining based flow cytometry (reference value: 0.97%); format: functional
SK-OV-3 [12] = assay: Cell cycle arrest in human SKOV3 cells assessed as accumulation at S phase at 40 nM after 24 hrs by propidium iodide staining based flow cytometry (reference value: 18.09%); format: functional; method in brief: as §2
Bos taurus [13] = organism: Bos taurus; assay: Inhibition of bovine MAP-rich tubulin polymerization at 10 uM measured every 1 min for 30 mins relative to control
Method in brief: (§5)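 Purified tubulin polymerization followed at 37 °C by absorbance at 340 nm, read every 1 min for 30 min. Test concentrations 2.5, 10 and 40 µM. CA-4 at 10 µM served as positive control and DMSO (1%, v/v) as vehicle. Polymerization is expressed relative to the vehicle group.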

[14] = Mean residence time in C57 mouse at 50 mg/kg, ip administered as single dose by LC-MS/MS analysis; format: ADME, organism-based; details: in vivo; method in brief: as §3
Mus musculus [15] = assay: Area under the first moment curve (0 to 24 hrs) in C57 mouse at 50 mg/kg, ip administered as single dose by LC-MS/MS analysis; format: ADME, organism-based; details: in vivo; method in brief: as §3
Bos taurus [16] = organism: Bos taurus; assay: Inhibition of bovine MAP-rich tubulin polymerization measured every 1 min for 30 mins; method in brief: as §5
SK-OV-3 [17] = assay: Cell cycle arrest in human SKOV3 cells assessed as accumulation at G2/M phase at 160 nM after 24 hrs by propidium iodide staining based flow cytometry (reference value: 14.12%)
SK-OV-3 [18] = assay: Induction of apoptosis in human SKOV3 cells assessed as necrotic cells at 40 nM after 48 hrs by Annexin-V-FITC/propidium iodide staining based flow cytometry (reference value: 0.67%); format: functional
Bos taurus [19] = organism: Bos taurus; assay: Inhibition of bovine MAP-rich tubulin polymerization at 2.5 uM measured every 1 min for 30 mins relative to control; method in brief: as §5
SK-OV-3 [20] = assay: Cell cycle arrest in human SKOV3 cells assessed as accumulation at G0/G1 phase at 160 nM after 24 hrs by propidium iodide staining based flow cytometry (reference value: 67.79%); format: functional; method in brief: as §2
HeLa = assay: Antiproliferative activity against human HeLa cells after 72 hrs by CCK8 assay; format: functional, cell-based; method in brief: as §4
SK-OV-3 [21] = assay: Induction of apoptosis in human SKOV3 cells assessed as live cells at 160 nM after 48 hrs by Annexin-V-FITC/propidium iodide staining based flow cytometry (reference value: 94.43%); format: functional
MCF7 = assay: Antiproliferative activity against human MCF7 cells after 72 hrs by CCK8 assay; format: functional, cell-based; details: MCF7, 72 h; method in brief: as §4
SK-OV-3 [22] = assay: Induction of apoptosis in human SKOV3 cells assessed as late apoptotic cells at 40 nM after 48 hrs by Annexin-V-FITC/propidium iodide staining based flow cytometry (reference value: 3.93%); format: functional
Mus musculus [23] = assay: Toxicity in Balb/c mouse xenografted with human SKOV3 cells assessed as pathological changes in kidney at 50 mg/kg, ip administered every two days for three times by hematoxylin and eosin staining based assay; format: organism-based; details: in vivo; method in brief: as §1

AUC(0-inf) [4]: 1170 ng·h/mL
IC50 (A549): 67 nM
inhibition (Bos taurus [13]): 60.4%
MRT [14]: 1.51 h
AUMC (Mus musculus [15]): 1498 hr.hr.ng/ml
inhibition (Bos taurus [16]): Dose-dependent effect
inhibition (Bos taurus [19]): 30.5%
IC50 (HeLa): 32.8 nM
IC50 (MCF7): 35.4 nM
SMILES: CCOc1ccc(-c2cn(C)nc2-c2cc(OC)c(OC)c(OC)c2)cc1
Activity (Mus musculus [1]): Non-Toxic
Activity (SK-OV-3 [2]): 34.65%
Activity (SK-OV-3 [3]): 32.1%
inhibition (SK-OV-3 [5]): Active
Activity (SK-OV-3 [6]): 54.42%
Activity (Mus musculus [7]): Non-Toxic
Activity (SK-OV-3 [8]): 62.8%
Activity (Mus musculus [9]): Non-Toxic
Activity (SK-OV-3 [10]): 91.03%
Activity (SK-OV-3 [11]): 1.35%
Activity (SK-OV-3 [12]): 20.99%
Activity (SK-OV-3 [17]): 65.79%
Activity (SK-OV-3 [18]): 0.97%
Activity (SK-OV-3 [20]): 8.05%
Activity (SK-OV-3 [21]): 41.9%
Activity (SK-OV-3 [22]): 6.65%
Activity (Mus musculus [23]): Non-Toxic
